KDM4C inh: inhibitors of human demethylase GASC-1 KDM4C; Q9H3R0; GST-KDM4C 2-372, H3K9me3 peptide, LANCE TR-FRET; inhibition, % at 12.5 µM; actives 0.15% (n = 96,000);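 active = mean replicate inhibition above about 25%, with at least 55% of replicates also reaching it, limit read from the data, passing the limit was not always enough; inconclusive = only one of those two conditions met; inactive = neither condition met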
Target sequence (Q9H3R0 2-372 limits assumed): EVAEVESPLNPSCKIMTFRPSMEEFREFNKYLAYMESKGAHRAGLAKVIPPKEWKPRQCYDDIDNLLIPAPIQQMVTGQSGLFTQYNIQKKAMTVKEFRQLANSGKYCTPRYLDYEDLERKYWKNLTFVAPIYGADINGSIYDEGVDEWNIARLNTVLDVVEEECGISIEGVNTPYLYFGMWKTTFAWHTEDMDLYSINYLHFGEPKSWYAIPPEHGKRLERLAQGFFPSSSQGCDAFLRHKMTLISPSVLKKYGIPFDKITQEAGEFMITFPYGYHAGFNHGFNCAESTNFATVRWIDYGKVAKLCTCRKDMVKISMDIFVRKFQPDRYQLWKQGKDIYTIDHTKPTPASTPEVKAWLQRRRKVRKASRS
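reagent = H3K9me3 peptide substrate, Fe(II), 2-oxoglutarate | system = GST-tagged GASC-1 (JMJD2C) catalytic fragment, aa 2-372 | amount = enzyme final amount 10 nM | read-out = Fall in 671/618 emission ratio as inhibition | medium = HEPES buffer, pH 7.5, plus ascorbate | schedule = 30 min reaction, 60 min detection, RT | measured by = LANCE TR-FRET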
Pf Dd2 growth: inhibitors of Plasmodium falciparum Dd2 growth; P. falciparum Dd2 growth, SYBR Green, 72 h; hits give low values; activity change, % at 10 µM; actives 2.3% (n = 94,000); AID 1159554; in the data active = activity change below about -80%; inconclusive = no clear call, values can overlap the other calls
T cruzi growth-1: blocks T. cruzi growth in NIH3T3 culture. actives 5.9% (n = 77,000). AID 624255. inhibition, % at 8.34 µM. T. cruzi beta-gal in NIH3T3, GalScreen luminescence, 90 h;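 active = mean inhibition above about 93%, with at least 55% of replicates each passing it, limit read from the data, passing the limit was not always enough; inconclusive = only one of those two conditions holds; inactive = neither condition holds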
IDH1 R132H inh: IDH1 R132H (human) inhibition. AID 624101. inhibition, % at 10 µM. actives 0.18% (n = 70,000). O75874. IDH1 R132H reductase, diaphorase/resazurin fluorescence, 60 min; in the data active = inhibition above about 34%; inconclusive = no clear call, values can overlap the other calls; inactive = below about 11%;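 note: 0% = DMSO and 100% = no enzyme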
T cruzi growth-2: inhibitors of T. cruzi proliferation; AID 651739; T. cruzi beta-gal in NIH3T3, GalScreen luminescence, 90 h; actives 72% (n = 5,600); inhibition, % at 8.35 µM; shares compounds with T cruzi growth-1;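 active = mean replicate inhibition above about 95% and at least 55% of replicates individually reaching it, limit read from the data; inconclusive = only one of the two criteria is met; inactive = neither criterion is met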
T cruzi growth-3: blocks T. cruzi growth in NIH3T3 host cells | shares compounds with T cruzi growth-1 | actives 21% (n = 5,600) | inhibition, % at 2.09 µM | T. cruzi beta-gal in NIH3T3, GalScreen luminescence, 90 h;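 active = mean inhibition above about 95%, with at least 55% of replicates also reaching it, limit read from the data; inconclusive = meets just one of the two conditions; inactive = meets neither condition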;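 note: plate controls were neutral control median for no effect and positive control median for full effect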
3T3 cytotox: cytotoxicity in mouse NIH/3T3 fibroblasts; AID 651742; cytotoxicity (signal decrease), % at 8.35 µM; actives 14% (n = 5,600); shares compounds with T cruzi growth-1; NIH/3T3 viability, CellTiter-Glo ATP luminescence, 90 h;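 active = mean signal decrease across replicates above about 35% based on untreated-well scatter, with enough replicates individually passing, limit read from the data; inconclusive = no rule stated though some were filed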;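 note: 0% = median of neutral control wells and 100% = median of positive control wells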
3T3 cytotox 2: cytotoxicity in mouse NIH/3T3 fibroblasts | shares compounds with T cruzi growth-1 | NIH/3T3 viability, CellTiter-Glo ATP luminescence, 90 h | inhibition, % at 24.9 µM | actives 56% (n = 5,600);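 active = mean loss of cell viability signal at or above a set limit, and enough replicates individually reaching it; inconclusive = meets only the mean limit or only the replicate share; inactive = meets neither condition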;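 note: 0% = median of neutral control wells and 100% = median of positive control wells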
Active calls of the source: *. A selection: hits, their analogues and other compounds. The true share with any hit is near 5.9%.

For Cc1ccc(S(=O)(=O)Nc2ccc3c(c2)C(=O)N([C@H](C)CO)C[C@@H](C)[C@H](CN(C)S(=O)(=O)c2ccc(C)cc2)OCCCC[C@H](C)O3)cc1 the results were KDM4C inh 1, Pf Dd2 growth -64 and T cruzi growth-1 91.
`O=C(C[C@H]1CC[C@@H]2[C@H](COC[C@@H](O)CN2C(=O)Nc2ccc(Cl)cc2)O1)NCCc1ccncc1` gave KDM4C inh -2, Pf Dd2 growth 7, T cruzi growth-1 106*, T cruzi growth-2 96*, T cruzi growth-3 84, 3T3 cytotox -5 and 3T3 cytotox 2 -11.
COc1ccc(CN(C)C[C@H]2Oc3ccc(NC(=O)Nc4ccc5c(c4)OCO5)cc3CC(=O)N([C@H](C)CO)C[C@H]2C)cc1 was read as KDM4C inh 0, Pf Dd2 growth 31, T cruzi growth-1 99*, IDH1 R132H inh 2, T cruzi growth-2 110*, T cruzi growth-3 20, 3T3 cytotox 1 and 3T3 cytotox 2 8.
`OC[C@@H]1[C@@H](c2ccc(C#CC3(O)CCCC3)cc2)[C@H]2CN(Cc3cccnc3)CCCCN12` gave KDM4C inh 0, Pf Dd2 growth 7, T cruzi growth-1 119*, T cruzi growth-2 80, T cruzi growth-3 36, 3T3 cytotox 13 and 3T3 cytotox 2 23.
`Cc1ccc(S(=O)(=O)N(C)C[C@H]2Oc3c(NC(=O)Nc4ccccc4)cccc3C(=O)N([C@H](C)CO)C[C@H]2C)cc1` gave KDM4C inh 0, Pf Dd2 growth -37, T cruzi growth-1 101*, IDH1 R132H inh 0, T cruzi growth-2 inconclusive, T cruzi growth-3 20, 3T3 cytotox 6 and 3T3 cytotox 2 48*.
For C[C@@H]1CN([C@@H](C)CO)S(=O)(=O)c2ccc(-c3cccc(F)c3)cc2O[C@H]1CN(C)S(=O)(=O)c1ccccc1 the results were KDM4C inh -1, Pf Dd2 growth -63, T cruzi growth-1 122*, IDH1 R132H inh 0, T cruzi growth-2 99*, T cruzi growth-3 106*, 3T3 cytotox 58* and 3T3 cytotox 2 49*.
For C[C@H]1CCCCO[C@H](CN(C)S(=O)(=O)c2ccc(Cl)cc2)[C@@H](C)CN([C@@H](C)CO)C(=O)c2cc(NS(C)(=O)=O)ccc2O1 the results were KDM4C inh 0, Pf Dd2 growth -39, T cruzi growth-1 38 and IDH1 R132H inh 1.
COc1ccc(S(=O)(=O)Nc2cccc3c2O[C@H](CN(C)C(=O)Nc2c(C)noc2C)[C@H](C)CN([C@@H](C)CO)C3=O)cc1 was read as KDM4C inh 0, Pf Dd2 growth 13 and T cruzi growth-1 84.
Screening C[C@@H]1CN([C@@H](C)CO)C(=O)c2cc(NC(=O)Cc3cn(C)c4ccccc34)ccc2O[C@H]1CN(C)Cc1ccc(C(F)(F)F)cc1 returned KDM4C inh 5, Pf Dd2 growth 1, T cruzi growth-1 113*, IDH1 R132H inh -4, T cruzi growth-2 105*, T cruzi growth-3 -1, 3T3 cytotox 10 and 3T3 cytotox 2 inconclusive.
Screening COCC(=O)Nc1ccc2c(c1)OC[C@H](C)N(Cc1ccccc1F)C[C@@H](C)[C@@H](OC)CN(C)C2=O returned KDM4C inh 2, Pf Dd2 growth -27, T cruzi growth-1 35 and IDH1 R132H inh 0.
`O=S(=O)(c1cccs1)N1CCCCN2[C@H](CO)[C@@H](c3ccc(Br)cc3)[C@@H]2C1` gave KDM4C inh -2, Pf Dd2 growth 12 and T cruzi growth-1 88.
`O=C(Nc1ccccc1)N1C[C@H]2[C@@H](c3ccccc31)[C@H](CO)N2CC1CCCC1` gave KDM4C inh 0, Pf Dd2 growth -29 and T cruzi growth-1 7.
Screening COc1ccc(S(=O)(=O)Nc2ccc3c(c2)C(=O)N([C@@H](C)CO)C[C@H](C)[C@H](CN(C)S(=O)(=O)c2ccc(OC)cc2)OCCCC[C@H](C)O3)cc1 returned KDM4C inh 0, Pf Dd2 growth -65, T cruzi growth-1 101*, T cruzi growth-2 111*, T cruzi growth-3 17, 3T3 cytotox 0 and 3T3 cytotox 2 -10.
CCCNC(=O)[C@H]1[C@H](CO)[C@H]2Cn3c(ccc(C4=CCCC4)c3=O)[C@H]2N1C(=O)c1cnccn1 was read as KDM4C inh 2, Pf Dd2 growth -4, T cruzi growth-1 99*, T cruzi growth-2 33, T cruzi growth-3 -7, 3T3 cytotox 5 and 3T3 cytotox 2 7.
Screening C[C@@H]1CCCCO[C@H](CN(C)C(=O)C2CCCCC2)[C@H](C)CN([C@@H](C)CO)C(=O)c2cc(NS(=O)(=O)c3ccc(Cl)cc3)ccc2O1 returned KDM4C inh 0, Pf Dd2 growth -41, T cruzi growth-1 inconclusive, T cruzi growth-2 inconclusive, T cruzi growth-3 86, 3T3 cytotox 17 and 3T3 cytotox 2 95*.
`CC=Cc1ccc2n(c1=O)C[C@H]1[C@H](CO)[C@@H](C(=O)NCCCN(C)C)[C@@H]2N1C(=O)c1ccccc1F` (mixture of isomers) gave KDM4C inh 5, T cruzi growth-1 active, T cruzi growth-2 inconclusive, T cruzi growth-3 -5, 3T3 cytotox 9 and 3T3 cytotox 2 -3.
For C[C@@H]1CN([C@H](C)CO)S(=O)(=O)c2ccc(C#Cc3ccc(F)cc3)cc2O[C@H]1CN(C)C(=O)NC1CCCCC1 the results were KDM4C inh -2, Pf Dd2 growth -59 and T cruzi growth-1 87.
N#Cc1cccc(-c2ccc([C@H]3[C@@H](CO)N[C@@H]3CNC(=O)C3CC3)cc2)c1 was read as KDM4C inh -1 and Pf Dd2 growth -2.
For C[C@@H]1CN([C@@H](C)CO)C(=O)c2cc(C3=CCCCC3)cnc2O[C@H]1CN(C)C(=O)c1cccc(F)c1 the results were KDM4C inh 3, Pf Dd2 growth -6, T cruzi growth-1 57 and IDH1 R132H inh -1.
C[C@H](CO)N1C[C@H](C)[C@@H](CN(C)Cc2ccc(Oc3ccccc3)cc2)Oc2ccc(NC(=O)Nc3ccc4c(c3)OCO4)cc2C1=O was read as KDM4C inh 2, Pf Dd2 growth -25, T cruzi growth-1 inconclusive, T cruzi growth-2 111*, T cruzi growth-3 -24, 3T3 cytotox 15 and 3T3 cytotox 2 -2.
